In ChEMBL document CHEMBL1137668, “Activities of several classes of acyclic nucleoside phosphonates against camelpox virus replication in different cell culture models” (Antimicrob Agents Chemother, 2007):
The source made the active and inactive calls. No cut-off for these calls is given here.

Tests used:
[1] = Cytotoxicity against human PHK after 4 days by Z1 Coulter counting analysis; conditions: PHK cells
Procedure, shortened: (§1)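 Cell growth inhibition: HEL cells were seeded at 3.5 × 10³ per well and PHKs at 5 × 10³ per well. Serial dilutions were added in duplicate after 1 day (HEL) or 3 days (PHK). After 4 days with compound, cells were trypsinized and counted with a Coulter counter (8 μm lower limit). CC50 is the concentration reducing growth by 50%, mean ± SD of at least two experiments.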

[2] = Selectivity index, ratio of CC50 for human PHK to EC50 for Camelpox virus CML14 infected in human PHK
Camelpox virus [3] = assay: Antiviral activity against Camelpox virus CML1-induced cytopathic effect in human PHK raft culture assessed as full protection of differentiated epithelium at 164uM treated after 7 days postinfection; type: functional, organism-based
Camelpox virus [4] = assay: Antiviral activity against Camelpox virus CML1 infected in HEL299 cells assessed as inhibition of virus-induced cytopathic effect after 6 days by Giemsa staining; type: functional, organism-based; conditions: CML1, HEL 299, 144 h
Camelpox virus [5] = assay: Antiviral activity against Camelpox virus CML14 infected in human PHK assessed as reduction in viral titer after 6 days postinfection by virus yield reduction assay; type: functional; conditions: for EC99: CML14, 144 h
[6] = Cytotoxicity against HEL299 cells after 4 days by Z1 Coulter counting analysis; type: cell-based, HEL 299; conditions: human, HEL299 cells; procedure, shortened: as §1
Camelpox virus [7] = assay: Antiviral activity against Camelpox virus CML14 infected in human PHK assessed as inhibition of virus-induced cytopathic effect after 6 days by Giemsa staining; type: functional, organism-based; conditions: CML14, 144 h
Camelpox virus [8] = assay: Antiviral activity against Camelpox virus CML14 infected in HEL299 cells assessed as reduction in viral titer after 6 days postinfection by virus yield reduction assay; type: functional; conditions: for Activity: HEL 299; for EC99: CML14, HEL 299, 144 h
Camelpox virus [9] = assay: Antiviral activity against Camelpox virus CML1 infected in HEL299 cells assessed as reduction in viral titer after 6 days postinfection by virus yield reduction assay; type: functional; conditions: for EC99: CML1, HEL 299, 144 h; for Activity: HEL 299
[10] = Selectivity index, ratio of CC50 for HEL299 cells to EC50 for Camelpox virus CML1 infected in HEL299 cells; type: toxicity, cell-based, HEL 299; conditions: human, HEL299 cells; read-out: Ratio CC50/IC50
[11] = Selectivity index, ratio of CC50 for human PHK to EC50 for Camelpox virus CML1 infected in human PHK
Camelpox virus [12] = assay: Antiviral activity against Camelpox virus CML14 infected in HEL299 cells assessed as inhibition of virus-induced cytopathic effect after 6 days by Giemsa staining; type: functional, organism-based; conditions: CML14, HEL 299, 144 h
[13] = Selectivity index, ratio of CC50 for HEL299 cells to EC50 for Camelpox virus CML14 infected in HEL299 cells; type: toxicity, cell-based, HEL 299; conditions: human, HEL299 cells; read-out: Ratio CC50/IC50
Camelpox virus [14] = assay: Antiviral activity against Camelpox virus CML1 infected in differentiated human PHK raft culture assessed as reduction in viral titer determined in HEL299 cells treated after 7 days postinfection by virus yield reduction assay; type: functional; conditions: CML1, HEL 299, 168 h
Camelpox virus [15] = assay: Antiviral activity against Camelpox virus CML1 infected in human PHK assessed as reduction in viral titer after 6 days postinfection by virus yield reduction assay; type: functional; conditions: for EC99: CML1, 144 h
Camelpox virus [16] = assay: Antiviral activity against Camelpox virus CML1 infected in human PHK assessed as inhibition of virus-induced cytopathic effect after 6 days by Giemsa staining; type: functional, organism-based; conditions: CML1, 144 h
Camelpox virus [17] = assay: Antiviral activity against Camelpox virus CML1 infected in HEL299 cells assessed as suppression of viral replication at 73 uM after 6 days postinfection by virus yield reduction assay; type: functional, organism-based; conditions: HEL 299
Camelpox virus [18] = assay: Antiviral activity against Camelpox virus CML1 infected in human PHK raft culture assessed as complete protection of differentiated cells against viral replication at 72 uM after 7 days postinfection; type: functional, organism-based
Camelpox virus [19] = assay: Antiviral activity against Camelpox virus CML14 infected in human PHK assessed as suppression of viral replication at 73 uM after 6 days postinfection by virus yield reduction assay; type: functional, organism-based
[20] = Cytotoxicity against differentiated epithelium of human PHK raft culture at 76 uM after 4 days by Z1 Coulter counting analysis; conditions: 96 h
Camelpox virus [21] = assay: Antiviral activity against Camelpox virus CML1 infected in human PHK assessed as suppression of viral replication at 73 uM after 6 days postinfection by virus yield reduction assay; type: functional, organism-based
Camelpox virus [22] = assay: Antiviral activity against Camelpox virus CML14 infected in HEL299 cells assessed as suppression of viral replication at 73 uM after 6 days postinfection by virus yield reduction assay; type: functional, organism-based; conditions: HEL 299
[23] = Cytotoxicity against differentiated epithelium of human PHK raft culture at 5 ug/ml after 4 days by Z1 Coulter counting analysis; conditions: 96 h
Camelpox virus [24] = assay: Antiviral activity against Camelpox virus CML1 infected in human PHK raft culture assessed as inhibition of virus-induced cytopathic effect at 18 uM treated after 7 days postinfection; type: functional, organism-based
Camelpox virus [25] = assay: Antiviral activity against Camelpox virus CML1 infected in human PHK epithelial raft culture assessed as inhibition of virus-induced cytopathic effect at 1.8 uM after 7 days postinfection; type: functional, organism-based
Camelpox virus [26] = assay: Antiviral activity against Camelpox virus CML1 infected in human PHK raft culture assessed as inhibition of virus-induced cytopathic effect at 7 uM treated after 7 days postinfection; type: functional, organism-based
Camelpox virus [27] = assay: Antiviral activity against Camelpox virus CML1 infected in differentiated human PHK raft culture assessed as inhibition of viral replication at 6 uM treated after 7 days postinfection by virus yield reduction assay; type: functional, organism-based
Camelpox virus [28] = assay: Antiviral activity against Camelpox virus CML14 infected in HEL299 cells assessed as inhibition of viral replication at 5 to 13 uM after 6 days postinfection by virus yield reduction assay; type: functional, HEL 299; set-up: scale not given: the % may be the effect or the level left
Camelpox virus [29] = assay: Antiviral activity against Camelpox virus CML1 infected in human PHK assessed as inhibition of viral replication at 5 to 13 uM after 6 days postinfection by virus yield reduction assay; type: functional; set-up: scale not given: the % may be the effect or the level left
Camelpox virus [30] = assay: Antiviral activity against Camelpox virus CML1 infected in HEL299 cells assessed as inhibition of viral replication at 5 to 13 uM after 6 days postinfection by virus yield reduction assay; type: functional, HEL 299; set-up: scale not given: the % may be the effect or the level left
Camelpox virus [31] = assay: Antiviral activity against Camelpox virus CML14 infected in human PHK assessed as inhibition of viral replication at 5 to 13 uM after 6 days postinfection by virus yield reduction assay; type: functional; set-up: scale not given: the % may be the effect or the level left
Camelpox virus [32] = assay: Antiviral activity against Camelpox virus CML1-induced cytopathic effect in human PHK raft culture assessed as full protection of differentiated epithelium at 65 uM treated after 7 days postinfection; type: functional, organism-based

SMILES	CC50 at 96 h [1]	Ratio CC50/IC50 [2]	EC50 (Camelpox virus [4])	Activity (Camelpox virus [5])	CC50 at 96 h [6]	EC50 (Camelpox virus [7])	Activity (Camelpox virus [8])	EC99 (Camelpox virus [9])	Activity (Camelpox virus [9])	selectivity ratio [10]	Ratio CC50/IC50 [11]	EC50 (Camelpox virus [12])	selectivity ratio [13]	EC99 (Camelpox virus [14])	Activity (Camelpox virus [15])	EC99 (Camelpox virus [15])	EC50 (Camelpox virus [16])	also measured
Nc1ccn(C[C@H]2COP(=O)(O)CO2)c(=O)n1 [CYCLIC CIDOFOVIR]	17 µM	2	6.1 µM	Dose-dependent effect	335 µM	9.1 µM	Dose-dependent effect	64 µM	Dose-dependent effect	55	2	8800 nM	38	38 µM	Dose-dependent effect	59 µM	7.2 µM	Activity (Camelpox virus [3]): Active
Nc1ncnc(=O)n1C[C@H]1COP(=O)(O)CO1	34 µM	2	4.3 µM	Dose-dependent effect	143 µM	14.8 µM	Dose-dependent effect	–	Dose-dependent effect	33	2	3000 nM	48	67 µM	Dose-dependent effect	–	18 µM	Activity (Camelpox virus [17]): Active; Activity (Camelpox virus [18]): Active; Activity (Camelpox virus [19]): Active; Activity [20]: Non-toxic; Activity (Camelpox virus [21]): Active; Activity (Camelpox virus [22]): Active
Nc1ncn(C[C@@H](CO)OCP(=O)(O)O)c(=O)n1	71 µM	7	12.3 µM	Dose-dependent effect	550 µM	9.7 µM	Dose-dependent effect	–	Dose-dependent effect	45	5	12000 nM	46	16 µM	Dose-dependent effect	–	14.8 µM	Activity (Camelpox virus [17]): Active; Activity [23]: Toxic; Activity (Camelpox virus [19]): Active; Activity (Camelpox virus [24]): inactive; Activity (Camelpox virus [25]): inactive; Activity (Camelpox virus [26]): inactive; Activity (Camelpox virus [21]): Active; Activity (Camelpox virus [22]): Active
Nc1nc(N)c2ncn(C[C@@H](CO)OCP(=O)(O)O)c2n1	2 µM	1	0.2 µM	Dose-dependent effect	45 µM	1.2 µM	Dose-dependent effect	–	Dose-dependent effect	249	2	600 nM	70	–	Dose-dependent effect	–	0.8 µM	EC99 (Camelpox virus [5]): 2 µM; Activity (Camelpox virus [27]): Active; EC99 (Camelpox virus [8]): 1 µM
Nc1nccc2c1ncn2C[C@@H](CO)OCP(=O)(O)O	0.3 µM	0.1	1.5 µM	Dose-dependent effect	30 µM	2.1 µM	Dose-dependent effect	–	Dose-dependent effect	20	0.1	1700 nM	18	–	Dose-dependent effect	–	3.1 µM	Activity (Camelpox virus [28]): 99%; Activity (Camelpox virus [29]): 99%; Activity (Camelpox virus [30]): 99%; Activity (Camelpox virus [31]): 99%
C[C@H](COC1=CC(N)N(O)C(N)=N1)OCP(=O)(O)O (some centres undefined)	5 µM	1	1.6 µM	Dose-dependent effect	162 µM	4.6 µM	Dose-dependent effect	9.5 µM	Dose-dependent effect	99	1	2000 nM	82	5 µM	Dose-dependent effect	9.5 µM	3.9 µM	EC99 (Camelpox virus [5]): 9.5 µM; EC99 (Camelpox virus [8]): 9.5 µM
Nc1ccn(C[C@@H](CO)OCP(=O)(O)O)c(=O)n1.O.O [CIDOFOVIR]	7 µM	1	8.2 µM	Dose-dependent effect	192 µM	8.8 µM	Dose-dependent effect	58 µM	Dose-dependent effect	23	1	6600 nM	29	6 µM	Dose-dependent effect	16 µM	5.3 µM	Activity (Camelpox virus [32]): Active
